Test results as given in ChEMBL document CHEMBL4041517 (Eur J Med Chem, 2017).

Assays:
[1] = molecular target: T1, Amine oxidase [flavin-containing] B (Homo sapiens, UniProt P27338); assay: Inhibition of recombinant human MAO-B using kynuramine as substrate by fluorescence spectrophotometry
T1 sequence (P27338 whole entry): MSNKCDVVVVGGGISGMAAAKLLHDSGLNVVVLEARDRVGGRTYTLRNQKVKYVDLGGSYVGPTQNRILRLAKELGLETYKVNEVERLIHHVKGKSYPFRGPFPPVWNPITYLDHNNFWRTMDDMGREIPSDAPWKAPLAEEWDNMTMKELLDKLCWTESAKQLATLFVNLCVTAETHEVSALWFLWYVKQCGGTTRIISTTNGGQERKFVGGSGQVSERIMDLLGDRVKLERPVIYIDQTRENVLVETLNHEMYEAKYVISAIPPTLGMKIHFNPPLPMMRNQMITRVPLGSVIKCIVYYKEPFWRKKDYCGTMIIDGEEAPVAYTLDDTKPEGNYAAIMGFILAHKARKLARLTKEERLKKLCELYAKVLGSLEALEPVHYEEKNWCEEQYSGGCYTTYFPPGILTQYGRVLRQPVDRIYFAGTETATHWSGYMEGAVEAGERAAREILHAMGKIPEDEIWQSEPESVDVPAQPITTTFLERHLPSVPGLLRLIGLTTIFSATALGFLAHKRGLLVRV

Homo sapiens = organism: Homo sapiens; assay: Selectivity index, ratio of IC50 for recombinant human MAO-A to IC50 for recombinant human MAO-B
In short: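 Ratio of IC50 for MAO-A to IC50 for MAO-B. Each IC50 is the mean of triplicate fluorometric kynuramine-oxidation determinations on the recombinant human enzymes.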

[2] = molecular target: T2, Amine oxidase [flavin-containing] A (Homo sapiens, UniProt P21397); assay: Inhibition of recombinant human MAO-A using kynuramine as substrate by fluorescence spectrophotometry
T2 sequence (P21397 whole entry): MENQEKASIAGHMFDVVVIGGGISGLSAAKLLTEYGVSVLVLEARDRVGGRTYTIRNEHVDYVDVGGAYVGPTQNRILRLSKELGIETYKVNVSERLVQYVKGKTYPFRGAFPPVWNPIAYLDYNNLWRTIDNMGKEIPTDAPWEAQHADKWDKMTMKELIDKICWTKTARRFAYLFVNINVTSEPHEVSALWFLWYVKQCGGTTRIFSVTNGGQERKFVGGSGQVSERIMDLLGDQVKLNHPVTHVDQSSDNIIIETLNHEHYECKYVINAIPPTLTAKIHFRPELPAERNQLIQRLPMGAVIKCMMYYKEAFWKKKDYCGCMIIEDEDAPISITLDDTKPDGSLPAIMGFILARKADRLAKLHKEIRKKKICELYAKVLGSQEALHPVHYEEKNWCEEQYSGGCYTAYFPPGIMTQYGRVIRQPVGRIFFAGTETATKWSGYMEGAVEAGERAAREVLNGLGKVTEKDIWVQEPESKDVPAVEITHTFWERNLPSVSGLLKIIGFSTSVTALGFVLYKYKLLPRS

[3] = molecular target: T1, Amine oxidase [flavin-containing] B; assay: Reversible inhibition of recombinant human MAO-B assessed as residual activity pre-incubated at 4 times IC50 for 15 mins followed by kynuramine addition measured after 20 mins by fluorescence spectrophotometric analysis relative to untreated control
In short: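 Recombinant MAO-B is preincubated with inhibitor for 15 min at 37 °C without dialysis. It is then diluted two-fold by adding kynuramine (50 final) and incubated 20 min at 37 °C. 4-Hydroxyquinoline is measured fluorometrically. Residual rate is compared with control; triplicates, mean ± SD.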

[4] = molecular target: T1, Amine oxidase [flavin-containing] B; assay: Reversible inhibition of recombinant human MAO-B assessed as residual activity pre-incubated at 4 times IC50 for 15 mins followed by dialysis for 24 hrs and subsequent kynuramine addition measured after 20 mins by fluorescence spectrophotometric analysis relative to untreated control
In short: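 Recombinant MAO-B is preincubated with inhibitor for 15 min at 37 °C, then dialysed for 24 h at 4 °C. It is then diluted two-fold by adding kynuramine (50 final) and incubated 20 min at 37 °C. 4-Hydroxyquinoline is read fluorometrically. Residual activity is compared with an inhibitor-free dialysed control; triplicates, mean ± SD. (R)-Deprenyl is run the same way.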

| Structure (SMILES) | IC50 [1] [µM] | Ratio IC50 (Homo sapiens) | IC50 [2] [µM] | Activity [3] [%] | Activity [4] [%] |
| --- | --- | --- | --- | --- | --- |
| O=[N+]([O-])/C=C/c1cccc(OCc2ccc(Cl)cc2)c1 | 0.144 | 53 | 7.59 |  |  |
| O=[N+]([O-])/C=C/c1cccc(OCc2cccc(F)c2)c1 | 0.103 | 41 | 4.2 |  |  |
| Cc1cccc(COc2cccc(/C=C/[N+](=O)[O-])c2)c1 | 0.565 | 21 | 11.8 |  |  |
| O=[N+]([O-])/C=C/c1cccc(OCc2ccc(F)cc2)c1 | 0.039 | 166 | 6.46 | 37 | 38 |
| O=[N+]([O-])/C=C/c1cccc(OCc2ccccc2)c1 | 0.085 | 43 | 3.65 |  |  |
| O=[N+]([O-])/C=C/c1cccc(OCc2cccc(Cl)c2)c1 | 0.105 | 34 | 3.52 |  |  |
| O=[N+]([O-])/C=C/c1cccc(OCc2cccc(Br)c2)c1 | 0.262 | 25 | 6.63 |  |  |
| O=[N+]([O-])/C=C/c1cccc(OCc2cccc(C(F)(F)F)c2)c1 | 0.273 | 32 | 8.78 |  |  |
| Cc1ccc(COc2cccc(/C=C/[N+](=O)[O-])c2)cc1 | 0.192 | 49 | 9.36 |  |  |
| O=[N+]([O-])/C=C/c1cccc(OCc2ccc(C(F)(F)F)cc2)c1 | 0.106 | 62 | 6.6 |  |  |
| O=[N+]([O-])/C=C/c1cccc(OCc2ccc(Br)cc2)c1 | > 100 |  | > 100 |  |  |
